Data taken from ChEMBL document CHEMBL5030505, “Assessment of NR4A Ligands That Directly Bind and Modulate the Orphan Nuclear Receptor Nurr1” (J Med Chem, 2020).
Activity calls are given as the source filed them. The calls are words filed in the database; no cut-off is given here.

Experiments:
Assay type in all cases: cell-based
[1] = test system: SK-N-BE(2); assay: Cytotoxicity against human SKNBE2 cells assessed as reduction in cell viability at 0.244 to 15.63 uM incubated for 18 hrs by Cell titer-glo assay; conditions: dose 0.244-15.63 µM
Outline: (§1)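 Cells seeded at 1.5 million per 10-cm dish. Next day they were replated at 10,000 cells/well and rested 4 h. Ligand or vehicle (water, ethanol or DMSO, by ligand) was added in dose-response format in quadruplicate. After 18 h, viability was read by CellTiter-Glo luminescence. Data are mean ± s.e.m., generally representative of 2 independent experiments. One-way ANOVA versus vehicle.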

[2] = molecular target: Nuclear receptor subfamily 4 group A member 2 (Homo sapiens) (UniProt P43354); assay: Modulation of full length human Nurr1 expressed in HEK293T cells co-transfected with luciferase reporter plasmid harboring NurRE response element at 0.244 to 15.63 uM incubated for 18 by luciferase reporter gene assay; conditions: dose 0.244-15.63 µM, time 18.0 hrs
Outline: (§2)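 Full-length Nurr1 plasmid, alone (2 μg) or 1 μg plus full-length RXRα (1 μg), cotransfected with 3xNBRE- or 3xNurRE-luciferase reporter (6 μg) using Lipofectamine 2000, 18 h. Cells replated at 10,000/well for 4 h. Four ligand concentrations, or vehicle (water, ethanol or DMSO), added in quadruplicate for 18 h. Luciferase read. Fold change vs vehicle, mean ± s.e.m., one-way ANOVA vs vehicle.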

[3] = molecular target: Nuclear receptor subfamily 4 group A member 2 (Homo sapiens) (UniProt P43354); assay: Modulation of full length human Nurr1 expressed in PC12 cells co-transfected with luciferase reporter plasmid harboring NurRE response element at 0.244 to 15.63 uM incubated for 18 by luciferase reporter gene assay; conditions: PC-12, dose 0.244-15.63 µM
Outline: (§3)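 Here PC12 cells (FK-12 medium, 15% horse serum, 2.5% FBS, 37°C, 5% CO2) received full-length Nurr1 (2 μg) without RXRα, plus 3xNBRE- or 3xNurRE-luciferase reporter (6 μg), for 18 h. Cells were replated at 10,000/well for 4 h, then treated with ligand or vehicle in quadruplicate for 18 h. Luciferase luminescence was normalized to vehicle-treated cells. Results are mean ± s.e.m. (n=4) from 2 independent experiments, with one-way ANOVA against vehicle.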

[4] = molecular target: Nuclear receptor subfamily 4 group A member 2 (Homo sapiens) (UniProt P43354); assay: Modulation of full length human Nurr1 expressed in PC12 cells co-transfected with RXRalpha and luciferase reporter plasmid harboring NBRE response element at 0.244 to 15.63 uM incubated for 18 by luciferase reporter gene assay; conditions: PC-12, dose 0.244-15.63 µM, time 18.0 hrs
Outline: (§4)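 PC12 cells were grown at 37°C and 5% CO2 in […] medium with 15% horse serum and 2.5% FBS. They were transfected with full-length Nurr1 (1 μg) plus full-length RXRα (1 μg) and 3xNBRE- or 3xNurRE-luciferase reporter (6 μg) for 18 h, then replated at 10,000 cells/well for 4 h. Ligand or vehicle (water, ethanol or DMSO) was added in quadruplicate for 18 h. Luminescence was read as fold change over vehicle. Results are mean ± s.e.m., n=4, from 2 independent experiments, analysed by one-way ANOVA against vehicle.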

[5] = test system: SKNBE2; assay: Modulation of Gal4-fused VP16 expressed in SKNBE(2) cells co-transfected with UAS repoter gene assessed as decrease in luciferase activity at 0.244 to 15.63 uM incubated for 18 hrs by luciferase reporter gene assay; conditions: Human alphaherpesvirus 2, filed as modulator, dose 0.244-15.63 µM
Outline: (§5)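 Cells in 10-cm dishes were transfected with Gal4-VP16 expression plasmid (2 μg) plus 5xUAS-luciferase reporter (2 μg) for 18 h. They were replated at 10,000 cells/well for 4 h, then given ligand or vehicle (water, ethanol or DMSO) in quadruplicate for 18 h. Luciferase was read with Britelite Plus. Fold change is versus vehicle-treated cells, with one-way ANOVA versus vehicle.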

[6] = molecular target: Nuclear receptor subfamily 4 group A member 2 (Homo sapiens) (UniProt P43354); assay: Modulation of full length human Nurr1 expressed in SKNBE(2) cells co-transfected with luciferase reporter plasmid harboring NurRE response element at 0.244 to 15.63 uM incubated for 18 by luciferase reporter gene assay; conditions: SKNBE2, dose 0.244-15.63 µM, time 18.0 hrs
[7] = molecular target: Nuclear receptor subfamily 4 group A member 2 (Homo sapiens) (UniProt P43354); assay: Modulation of full length human Nurr1 expressed in PC12 cells co-transfected with RXRalpha and luciferase reporter plasmid harboring NurRE response element at 0.244 to 15.63 uM incubated for 18 by luciferase reporter gene assay; conditions: PC-12, dose 0.244-15.63 µM, time 18.0 hrs; outline: as §4
[8] = test system: HEK293T; assay: Modulation of Gal4-fused VP16 expressed in HEK293T cells co-transfected with UAS repoter gene assessed as decrease in luciferase activity at 0.244 to 15.63 uM incubated for 18 hrs by luciferase reporter gene assay; conditions: Human alphaherpesvirus 2, filed as modulator, dose 0.244-15.63 µM; outline: as §5
[9] = molecular target: Nuclear receptor subfamily 4 group A member 2 (Homo sapiens) (UniProt P43354); assay: Modulation of full length human Nurr1 expressed in HEK293T cells co-transfected with RXRalpha and luciferase reporter plasmid harboring NurRE response element at 0.244 to 15.63 uM incubated for 18 by luciferase reporter gene assay; conditions: dose 0.244-15.63 µM, time 18.0 hrs; outline: as §2
[10] = test system: PC-12; assay: Cytotoxicity against rat PC-12 cells assessed as reduction in cell viability at 0.244 to 15.63 microM incubated for 18 hrs by Cell titer-glo assay; conditions: pc-12, 18 h, dose 0.244-15.63 µM; outline: as §1
[11] = molecular target: Nuclear receptor subfamily 4 group A member 2 (Homo sapiens) (UniProt P43354); assay: Modulation of full length human Nurr1 expressed in HEK293T cells co-transfected with RXRalpha and luciferase reporter plasmid harboring NBRE response element at 0.244 to 15.63 uM incubated for 18 by luciferase reporter gene assay; conditions: dose 0.244-15.63 µM, time 18.0 hrs; outline: as §2
[12] = test system: HEK-293T; assay: Cytotoxicity against human HEK293T cells assessed as reduction in cell viability at 0.244 to 15.63 microM incubated for 18 hrs by Cell titer-glo assay; conditions: dose 0.244-15.63 µM; outline: as §1
[13] = molecular target: Nuclear receptor subfamily 4 group A member 2 (Homo sapiens) (UniProt P43354); assay: Modulation of full length human Nurr1 expressed in HEK293T cells co-transfected with luciferase reporter plasmid harboring NBRE response element at 0.244 to 15.63 uM incubated for 18 by luciferase reporter gene assay; conditions: dose 0.244-15.63 µM, time 18.0 hrs; outline: as §2
[14] = molecular target: Nuclear receptor subfamily 4 group A member 2 (Homo sapiens) (UniProt P43354); assay: Modulation of full length human Nurr1 expressed in SKNBE(2) cells co-transfected with RXRalpha and luciferase reporter plasmid harboring NBRE response element at 0.244 to 15.63 uM incubated for 18 by luciferase reporter gene assay; conditions: SKNBE2, dose 0.244-15.63 µM
Outline: (§6)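 SK-N-BE(2)-C cells were kept in 1:1 EMEM/F12 with 10% FBS at 37°C and 5% CO2. They were cotransfected with full-length Nurr1 (1 μg), full-length RXRα (1 μg) and 3xNBRE- or 3xNurRE-luc reporter (6 μg) for 18 h, replated at 10,000 cells/well for 4 h, and then treated with ligand or vehicle in quadruplicate for 18 h. The readout was luciferase luminescence as fold over vehicle, reported as mean ± s.e.m. (n=4) from 2 independent experiments, one-way ANOVA.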

[15] = molecular target: Nuclear receptor subfamily 4 group A member 2 (Homo sapiens) (UniProt P43354); assay: Modulation of full length human Nurr1 expressed in SKNBE(2) cells co-transfected with RXRalpha and luciferase reporter plasmid harboring NurRE response element at 0.244 to 15.63 uM incubated for 18 by luciferase reporter gene assay; conditions: SKNBE2, dose 0.244-15.63 µM, time 18.0 hrs; outline: as §6
[16] = molecular target: Nuclear receptor subfamily 4 group A member 2 (Homo sapiens) (UniProt P43354); assay: Modulation of full length human Nurr1 expressed in PC12 cells co-transfected with luciferase reporter plasmid harboring NBRE response element at 0.244 to 15.63 uM incubated for 18 by luciferase reporter gene assay; conditions: PC-12, dose 0.244-15.63 µM, time 18.0 hrs; outline: as §3
[17] = test system: PC-12; assay: Modulation of Gal4-fused VP16 expressed in PC12 cells co-transfected with UAS repoter gene assessed as decrease in luciferase activity at 0.244 to 15.63 uM incubated for 18 hrs by luciferase reporter gene assay; conditions: Human alphaherpesvirus 2, filed as modulator, dose 0.244-15.63 µM; outline: as §5
[18] = molecular target: Nuclear receptor subfamily 4 group A member 2 (Homo sapiens) (UniProt P43354); assay: Modulation of full length human Nurr1 expressed in SKNBE(2) cells co-transfected with luciferase reporter plasmid harboring NBRE response element at 0.244 to 15.63 uM incubated for 18 by luciferase reporter gene assay; conditions: SKNBE2, dose 0.244-15.63 µM
[19] = molecular target: Nuclear receptor subfamily 4 group A member 2 (Homo sapiens) (UniProt P43354); assay: Modulation of full length human Nurr1 expressed in HEK293T cells co-transfected with luciferase reporter plasmid harboring NurRE response element assessed as decrease in luciferase activity at 0.244 to 15.63 uM incubated for 18 by luciferase reporter gene assay; conditions: filed as modulator, dose 0.244-15.63 µM, time 18.0 hrs; outline: as §2
[20] = molecular target: Nuclear receptor subfamily 4 group A member 2 (Homo sapiens) (UniProt P43354); assay: Modulation of full length human Nurr1 expressed in PC12 cells co-transfected with luciferase reporter plasmid harboring NurRE response element assessed as decrease in luciferase activity at 0.244 to 15.63 uM incubated for 18 by luciferase reporter gene assay; conditions: PC-12, filed as modulator, dose 0.244-15.63 µM, time 18.0 hrs; outline: as §3
[21] = molecular target: Nuclear receptor subfamily 4 group A member 2 (Homo sapiens) (UniProt P43354); assay: Modulation of full length human Nurr1 expressed in HEK293T cells co-transfected with RXRalpha and luciferase reporter plasmid harboring NurRE response element assessed as decrease in luciferase activity at 0.244 to 15.63 uM incubated for 18 by luciferase reporter gene assay; conditions: filed as modulator, dose 0.244-15.63 µM, time 18.0 hrs; outline: as §2
[22] = molecular target: Nuclear receptor subfamily 4 group A member 2 (Homo sapiens) (UniProt P43354); assay: Modulation of full length human Nurr1 expressed in HEK293T cells co-transfected with luciferase reporter plasmid harboring NBRE response element assessed as decrease in luciferase activity at 0.244 to 15.63 uM incubated for 18 by luciferase reporter gene assay; conditions: filed as modulator, dose 0.244-15.63 µM, time 18.0 hrs; outline: as §2
[23] = molecular target: Nuclear receptor subfamily 4 group A member 2 (Homo sapiens) (UniProt P43354); assay: Modulation of full length human Nurr1 expressed in SKNBE(2) cells co-transfected with luciferase reporter plasmid harboring NurRE response element assessed as decrease in luciferase activity at 0.244 to 15.63 uM incubated for 18 by luciferase reporter gene assay; conditions: SKNBE2, filed as modulator, dose 0.244-15.63 µM, time 18.0 hrs
[24] = molecular target: Nuclear receptor subfamily 4 group A member 2 (Homo sapiens) (UniProt P43354); assay: Modulation of full length human Nurr1 expressed in HEK293T cells co-transfected with RXRalpha and luciferase reporter plasmid harboring NBRE response element assessed as decrease in luciferase activity at 0.244 to 15.63 uM incubated for 18 by luciferase reporter gene assay; conditions: filed as modulator, dose 0.244-15.63 µM, time 18.0 hrs; outline: as §2
[25] = molecular target: Nuclear receptor subfamily 4 group A member 2 (Homo sapiens) (UniProt P43354); assay: Modulation of full length human Nurr1 expressed in SKNBE(2) cells co-transfected with RXRalpha and luciferase reporter plasmid harboring NurRE response element assessed as decrease in luciferase activity at 0.244 to 15.63 uM incubated for 18 by luciferase reporter gene assay; conditions: SKNBE2, filed as modulator, dose 0.244-15.63 µM, time 18.0 hrs; outline: as §6
[26] = molecular target: Nuclear receptor subfamily 4 group A member 2 (Homo sapiens) (UniProt P43354); assay: Modulation of full length human Nurr1 expressed in SKNBE(2) cells co-transfected with luciferase reporter plasmid harboring NBRE response element assessed as decrease in luciferase activity at 0.244 to 15.63 uM incubated for 18 by luciferase reporter gene assay; conditions: SKNBE2, filed as modulator, dose 0.244-15.63 µM, time 18.0 hrs
Outline: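 Transfection of SK-N-BE(2)-C cells (1:1 EMEM/F12, 10% FBS, 37°C, 5% CO2) used full-length Nurr1 alone (2 μg, no RXRα) with 3xNBRE- or 3xNurRE-luciferase reporter (6 μg) for 18 h. Cells were replated at 10,000/well for 4 h, then exposed to ligand or vehicle in quadruplicate for 18 h. Luminescence was expressed as fold over vehicle, as mean ± s.e.m. (n=4) from 2 independent experiments, one-way ANOVA against vehicle.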

[27] = molecular target: Nuclear receptor subfamily 4 group A member 2 (Homo sapiens) (UniProt P43354); assay: Modulation of full length human Nurr1 expressed in SKNBE(2) cells co-transfected with RXRalpha and luciferase reporter plasmid harboring NBRE response element assessed as decrease in luciferase activity at 0.244 to 15.63 uM incubated for 18 by luciferase reporter gene assay; conditions: SKNBE2, filed as modulator, dose 0.244-15.63 µM, time 18.0 hrs; outline: as §6

Sequence of Nuclear receptor subfamily 4 group A member 2 (Homo sapiens) (P43354 whole entry, the tested form may be a part): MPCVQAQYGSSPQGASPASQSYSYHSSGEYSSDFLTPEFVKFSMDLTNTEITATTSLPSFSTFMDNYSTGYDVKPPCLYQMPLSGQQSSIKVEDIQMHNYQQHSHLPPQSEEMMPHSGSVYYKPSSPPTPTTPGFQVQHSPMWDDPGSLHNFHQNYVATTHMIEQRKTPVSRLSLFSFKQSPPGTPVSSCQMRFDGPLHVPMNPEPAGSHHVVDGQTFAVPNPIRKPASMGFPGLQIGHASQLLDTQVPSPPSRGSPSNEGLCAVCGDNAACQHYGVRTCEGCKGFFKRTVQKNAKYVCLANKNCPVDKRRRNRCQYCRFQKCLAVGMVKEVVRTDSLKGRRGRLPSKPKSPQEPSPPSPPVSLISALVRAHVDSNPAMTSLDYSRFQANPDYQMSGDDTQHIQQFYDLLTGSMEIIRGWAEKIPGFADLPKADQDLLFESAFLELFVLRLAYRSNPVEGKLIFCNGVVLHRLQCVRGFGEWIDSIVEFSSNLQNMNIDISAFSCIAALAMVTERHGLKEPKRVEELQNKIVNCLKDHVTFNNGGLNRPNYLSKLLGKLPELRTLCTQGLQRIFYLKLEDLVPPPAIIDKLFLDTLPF

CCCCCCCC(=O)c1cc(OC)c(OC)c(OC)c1CC(=O)OCC
Activity [1]: Toxic | Activity [2]: inactive | Activity [3]: inactive | Activity [4]: inactive | Activity [5]: Active | Activity [6]: inactive | Activity [7]: inactive | Activity [8]: Active | Activity [9]: inactive | Activity [10]: Toxic | Activity [11]: inactive | Activity [12]: Toxic | Activity [13]: inactive | Activity [14]: inactive | Activity [15]: inactive | Activity [16]: inactive | Activity [17]: Active | Activity [18]: inactive

C=C1C(=O)O[C@@H]2C[C@@]3(C)CCCC(=C)[C@@H]3C[C@H]12 [ISOALANTOLACTONE]
Activity [19]: Active | Activity [1]: Toxic | Activity [20]: Active | Activity [5]: Active | Activity [8]: Active | Activity [21]: Active | Activity [10]: Toxic | Activity [22]: Active | Activity [12]: Toxic | Activity [23]: Active | Activity [24]: Active | Activity [25]: Active | Activity [26]: Active | Activity [17]: Active | Activity [27]: Active
